Results as given in the M2OR odorant receptor database.

Target: T1, OR5M3 (Homo sapiens) (UniProt Q8NGP4)
T1 sequence (whole entry): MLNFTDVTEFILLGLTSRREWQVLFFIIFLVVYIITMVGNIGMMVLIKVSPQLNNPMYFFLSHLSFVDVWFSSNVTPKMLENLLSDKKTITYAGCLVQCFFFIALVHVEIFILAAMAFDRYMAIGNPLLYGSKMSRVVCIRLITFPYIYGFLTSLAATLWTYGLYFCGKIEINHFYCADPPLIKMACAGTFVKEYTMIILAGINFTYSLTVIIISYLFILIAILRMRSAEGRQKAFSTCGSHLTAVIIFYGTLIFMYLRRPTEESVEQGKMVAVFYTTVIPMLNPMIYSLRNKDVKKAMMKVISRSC
Conditions: stereoisomer not certain
Outline: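 Each receptor–molecule pair is labelled responsive or non-responsive (inactive) according to whether the original authors judged the measured signal statistically different from baseline. The data were taken from the main text and supplementary material of published papers and checked for typos and inconsistencies. Assay methods differed by source, with transient luciferase assays in mammalian cell lines being common.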
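Further: active if original authors judged signal statistically different from baseline.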

Odorant receptor agonist call, inactive:
CC(=O)C1=NCCS1
CCC(=O)C1=NCCC1
C=CC(=O)CC
CCO
CCCCC(=O)O
CCc1ccc(O)cc1
CCC(C)C=O (configuration not stated)
C=C1CCC2CC1C2(C)C (configuration not stated)
CCCCC1CCC(=O)O1 (configuration not stated)
CCCCCCO
CCC=CCCC=CC=O
CCC=CCCOC(C)=O
CC1=CCOC1=O
CCCCCCCC(=O)[O-].[H+]
CC(=O)OCCC(C)C
CC(C)CCCCCCCCCCC=O
CCCCCCOC(C)=O
CCCC=CC=O
CCCCCCCCCC(=O)[O-].[H+]
CCC=O
CCOC(=O)CCSC
CC(=O)C(C)O (configuration not stated)
CCOC(=O)c1ccccc1
CCCCCCCC(C)=O
OCCc1ccccc1
CCC=CCCC=O
Cc1c[nH]c2ccccc12
CC1=CCC2CC1C2(C)C (configuration not stated)
CCCCCCC=CC=O
CCOC(=O)CC(C)C
C=CC(=O)CCCCC
OCC=Cc1ccccc1
